What all share (format): functional, cell-based
The nature of experiment [1]: Antiproliferative activity against human JMAR cells after 72 hrs by MTS/PMS assay. The essentials: (§1)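 Cells kept in Advanced DMEM/F12 (1:1) with non-essential amino acids, 2 mM L-glutamine, penicillin, streptomycin and 10% FBS at 37 °C, 5% CO2. Seeded at 2000/well, attached overnight. Compound added in DMSO across a concentration range (1% DMSO final) for 72 h. Viable cells read by MTS/PMS and normalized to 1% DMSO controls (100%). IC50 taken from separate triplicate experiments.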

The test system of experiment [2] is MCF7. Nature of the experiment: Antiproliferative activity against human MCF7 cells expressing estrogen receptor after 72 hrs by MTS/PMS assay. As to conditions: MCF7, 72 h. The method, boiled down: as §1
A short description of experiment [3]: Antiproliferative activity against human MDA1986 cells after 72 hrs by MTS/PMS assay. As to conditions: MDA1986, 72 h. The essentials: as §1
Experiment [4] in a line: Antiproliferative activity against human androgen-independent PC3MM2 cells after 72 hrs by MTS/PMS assay. As to conditions: PC3MM2, 72 h. The method, boiled down: as §1
The test system of experiment [5] is B16-F10. Put plainly: Antiproliferative activity against mouse B16F10 cells after 72 hrs by MTS/PMS assay. Particulars: B16-F10, 72 h. The method, boiled down: as §1
Experiment [6] in a line: Antiproliferative activity against human androgen-dependent LNCaP-LN3 cells after 72 hrs by MTS/PMS assay. Particulars: LNCaP-LN3, 72 h. The essentials: as §1
The subject of experiment [7] is SK-BR-3. Put plainly: Antiproliferative activity against human SKBR3 cells expressing HER2 after 72 hrs by MTS/PMS assay. Particulars: SK-BR-3, 72 h. The method, boiled down:
as §1

The subject of experiment [8] is SK-MEL-28. Nature of the experiment: Antiproliferative activity against human SK-MEL-28 cells after 72 hrs by MTS/PMS assay. Particulars: SK-MEL-28, 72 h. The essentials: as §1

pIC50: −log10 of the molar value.

Broadly, the pIC50 is the IC50 on a negative log10 scale, so that one unit is a factor of ten. Take `COc1cccc(-c2cc(C(=O)Nc3cc4cc(OC)c(OC5C=CCNC5)c(C)c4oc3=O)ccc2OC)c1` (centres undefined): the pIC50 was 4.94 in experiment [1]; 5.77 in experiment [2]; 5.23 in experiment [3]; 5.45 in experiment [4]; 5.54 in experiment [5]; 5.27 in experiment [6]. The pIC50 in experiment [7] is 5.92; in experiment [8], 5.27.

Turning to `COc1cccc(-c2cc(C(=O)Nc3cc4ccc(OC5CC(C)C[C@@H](O)[C@H]5O)c(C)c4oc3=O)ccc2OC)c1` (some centres undefined), the pIC50 in experiment [1] is 5.56; in experiment [2], below 4.00; in experiment [3] it was 5.17; in experiment [4] it was 5.39; in experiment [5] it was 5.60; in experiment [6] it was 5.94. For the same compound, the negative logarithm of the IC50 (pIC50) in experiment [7] is below 4.00; in experiment [8], 4.94.

Consider `COc1cccc(-c2cc(C(=O)Nc3cc4ccc(O[C@@H]5C[C@H](O)CO5)c(C)c4oc3=O)ccc2OC)c1`, for which the negative-log IC50 (pIC50) in experiment [1] was 5.21; in experiment [2], below 4.00; in experiment [3], 4.73; in experiment [4], 4.57; in experiment [5] it was 5.03; in experiment [6], 5.30. Also, the values for the pIC50 in experiment [7] and in experiment [8] were below 4.00 and 4.91, respectively.

For the compound `COc1cccc(-c2cc(C(=O)Nc3cc4cc(OC)c(OC5CCNCC5)c(C)c4oc3=O)ccc2OC)c1`, the pIC50 in experiment [1] was 4.96; in experiment [2], 5.55; in experiment [3] it was 4.84; in experiment [4], 5.40; in experiment [5], 5.74; in experiment [6] it was 5.28. Further, the figures for the pIC50 in experiment [7] and in experiment [8] were 5.92 and 5.24, respectively.

For `COc1cccc(-c2cc(C(=O)Nc3cc4ccc(O[C@@H]5OC[C@@H](O)[C@H]5O)c(OC)c4oc3=O)ccc2OC)c1`, the negative logarithm of the IC50 (pIC50) in experiment [1] is 5.57; in experiment [2], 4.93; in experiment [3], 5.24; in experiment [4], 4.97; in experiment [5], 5.89; in experiment [6] it was 5.59. Also, the pIC50 in experiment [7] was 5.12; in experiment [8] it was 5.19.

As for `COc1cccc(-c2cc(C(=O)Nc3cc4ccc(OC5CCC[C@@H](O)[C@H]5O)c(C)c4oc3=O)ccc2OC)c1` (some centres undefined), the negative-log IC50 (pIC50) was 4.86 in experiment [1]; below 4.00 in experiment [2]; 4.75 in experiment [3]; 5.39 in experiment [4]; 4.85 in experiment [5]; 5.80 in experiment [6]. Also, the pIC50 was below 4.00 in experiment [7] and 5.53 in experiment [8].

Turning to `COc1cccc(-c2cc(C(=O)Nc3cc4ccc(OCCN(C)C)c(C)c4oc3=O)ccc2OC)c1`, the negative logarithm of the IC50 (pIC50) is 4.74 in experiment [1]; 5.84 in experiment [2]; 4.76 in experiment [3]; 5.38 in experiment [4]; 4.80 in experiment [5]; 5.18 in experiment [6]. Besides, the figures for the pIC50 in experiment [7] and in experiment [8] were 5.99 and 4.83, respectively.

Take `COc1cccc(-c2cc(C(=O)Nc3cc4ccc(O[C@H]5OCC[C@@H](O)[C@H]5O)c(C)c4oc3=O)ccc2OC)c1`: the pIC50 in experiment [1] is 5.21; in experiment [2] it was 4.37; in experiment [3], 5.43; in experiment [4], 4.89; in experiment [5] it was 5.07; in experiment [6] it was 5.92. Besides, the figures for the negative-log IC50 (pIC50) in experiment [7] and in experiment [8] were 5.17 and 4.80, respectively.

For `COc1cc2cc(NC(=O)c3cc4ccccc4[nH]3)c(=O)oc2c(C)c1OC1CCN(C)CC1`, the pIC50 was 5.91 in experiment [1]; 6.28 in experiment [2]; 5.85 in experiment [3]; 6.06 in experiment [4]; 5.92 in experiment [5]; 5.83 in experiment [6]. Moreover, the figures for the pIC50 in experiment [7] and in experiment [8] were 6.96 and 5.83, respectively.

Consider `COc1cccc(-c2cc(C(=O)Nc3cc4ccc(OC5CNC[C@@H](O)[C@H]5O)c(OC)c4oc3=O)ccc2OC)c1` (some centres undefined), for which the pIC50 in experiment [1] was 4.94; in experiment [2], 4.99; in experiment [3], 4.66; in experiment [4], 4.84; in experiment [5], 4.93; in experiment [6], 4.91. In addition, the figures for the pIC50 in experiment [7] and in experiment [8] were 5.05 and 4.94, respectively.

Consider `COc1cccc(-c2cc(C(=O)Nc3cc4cc(OC)c(OC5CCN(C)CC5)c(C)c4oc3=O)ccc2OC)c1`, for which the pIC50 is 5.74 in experiment [1]; 5.75 in experiment [2]; 5.81 in experiment [3]; 5.55 in experiment [4]; 4.43 in experiment [5]; 5.38 in experiment [6]. In addition, the values for the pIC50 in experiment [7] and in experiment [8] were 5.92 and 5.43, respectively.

For `COc1cccc(-c2cc(C(=O)Nc3cc4cc(OC)c(OC5C=CCN(C)C5)c(C)c4oc3=O)ccc2OC)c1` (centres undefined), the negative-log IC50 (pIC50) in experiment [1] is 4.74; in experiment [2], 5.28; in experiment [3], 4.79; in experiment [4], 5.41; in experiment [5], 5.21; in experiment [6] it was 5.35. Besides, the pIC50 in experiment [7] is 5.71; in experiment [8] it was 4.50.

In the case of `COc1cccc(-c2cc(C(=O)Nc3cc4cc(OC)c(OC5CCCN(C)C5)c(C)c4oc3=O)ccc2OC)c1` (centres undefined), the negative-log IC50 (pIC50) in experiment [1] is 4.72; in experiment [2], 5.85; in experiment [3], 4.88; in experiment [4] it was 5.16; in experiment [5], 5.57; in experiment [6] it was 4.98. Besides, the results for the negative logarithm of the IC50 (pIC50) in experiment [7] and in experiment [8] were 5.83 and 5.23, respectively.

Regarding `COc1cccc(-c2cc(C(=O)Nc3cc4cc(OC)c(O)c(C)c4oc3=O)ccc2OC)c1`, the negative-log IC50 (pIC50) in experiment [1] is 4.61; in experiment [2] it was 4.93; in experiment [3] it was 5.17; in experiment [4], 4.95; in experiment [5], 5.24; in experiment [6], 4.80. Further, the pIC50 in experiment [7] is 5.49; in experiment [8], 4.91.

For `COc1cccc(-c2cc(C(=O)Nc3cc4ccc(OC5CCNCC5)c(OC)c4oc3=O)ccc2OC)c1`, the pIC50 was 4.90 in experiment [1]; 5.49 in experiment [2]; 4.96 in experiment [3]; 5.07 in experiment [4]; 5.67 in experiment [5]; 4.96 in experiment [6]. Besides, the pIC50 was 5.75 in experiment [7] and 4.78 in experiment [8].

Turning to `COc1cccc(-c2cc(C(=O)Nc3cc4cc(OC)c(OC5CN(C)C[C@@H](O)[C@H]5O)c(C)c4oc3=O)ccc2OC)c1` (some centres undefined), the pIC50 in experiment [1] is 4.61; in experiment [2], 5.70; in experiment [3], 4.89; in experiment [4], 5.38; in experiment [5], 5.55; in experiment [6], 5.33. Moreover, the pIC50 was 5.56 in experiment [7] and 5.24 in experiment [8].

For the compound `COc1cccc(-c2cc(C(=O)Nc3cc4ccc(O[C@@H]5OCCC[C@H]5O)c(C)c4oc3=O)ccc2OC)c1`, the negative logarithm of the IC50 (pIC50) in experiment [1] was 4.79; in experiment [2], below 4.00; in experiment [3], 6.09; in experiment [4], 5.00; in experiment [5] it was 6.00; in experiment [6], 5.43. Besides, the pIC50 in experiment [7] is below 4.00; in experiment [8] it was 5.83.

As for `COc1cccc(-c2cc(C(=O)Nc3cc4ccc(OC5CCCNC5)c(OC)c4oc3=O)ccc2OC)c1` (centres undefined), the pIC50 is 4.90 in experiment [1]; 5.48 in experiment [2]; 4.89 in experiment [3]; 4.98 in experiment [4]; 6.19 in experiment [5]; 4.90 in experiment [6]. Also, the pIC50 in experiment [7] was 5.58; in experiment [8], 4.83.
